According to ChEMBL document CHEMBL4190191, “Cyclic Diarylheptanoids from Corylus avellana Green Leafy Covers: Determination of Their Absolute Configurations and Evaluation of Their Antioxidant and Antimicrobial Activities” (J Nat Prod, 2017):
The source made the active and inactive calls. No cut-off for these calls is given here.

Experiments:
Plasma [1] = assay: Antioxidant activity in human plasma assessed as inhibition of H2O2-induced lipid peroxidation at 10 uM after 30 mins by TBARS assay relative to control; assay type: functional, cell-free
In short: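 Fresh plasma from medication-free donors was incubated for 30 min at 37 °C with compound (0.1–100 μM) plus 2 mM H2O2. Lipid peroxidation was quantified as TBARS. Data are from 5–9 independent experiments, as mean ± SD.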

Bacillus cereus [2] = assay: Antimicrobial activity against Bacillus cereus DSM 4384 assessed as growth inhibition at 20 ug per disc after 24 to 48 hrs (reference value: 0 millimeter); assay type: functional; conditions: read-out: DIZ
Plasma [3] = assay: Antioxidant activity in human plasma assessed as inhibition of H2O2/Fe2+-induced lipid peroxidation at 10 uM after 30 mins by TBARS assay relative to control; assay type: functional, cell-free
In short: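 Human donor plasma was incubated for 30 min at 37 °C with compound at 10 μM plus 4.7 mM H2O2, 3.8 mM […] and 2.5 mM EDTA. Peroxidation was read as TBARS concentration.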

Staphylococcus aureus [4] = assay: Antimicrobial activity against Staphylococcus aureus DSM 25923 assessed as growth inhibition at 40 ug per disc after 24 to 48 hrs (reference value: 0 millimeter); assay type: functional; conditions: read-out: DIZ
[5] = Cytotoxicity against human DeFew cells at 10 to 100 uM by MTT assay; assay type: cell-based
In short: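 DeFew human B-lymphoma cells were maintained in RPMI 1640 with 10% FBS, 1% penicillin/streptomycin and 2 mM L-glutamine, in humidified 5% CO2 at 37 °C. Cells were exposed to 10–100 μM, and viability was read by MTT.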

Pseudomonas aeruginosa [6] = assay: Antimicrobial activity against Pseudomonas aeruginosa DSM 50071 assessed as growth inhibition at 20 ug per disc after 24 to 48 hrs (reference value: 0 millimeter); assay type: functional; conditions: read-out: DIZ
Staphylococcus aureus [7] = assay: Antimicrobial activity against Staphylococcus aureus DSM 25923 assessed as growth inhibition at 10 ug per disc after 24 to 48 hrs (reference value: 0 millimeter); assay type: functional; conditions: read-out: DIZ
Escherichia coli [8] = assay: Antimicrobial activity against Escherichia coli DSM 8579 assessed as growth inhibition at 40 ug per disc after 24 to 48 hrs (reference value: 0 millimeter); assay type: functional; conditions: read-out: DIZ
Escherichia coli [9] = assay: Antimicrobial activity against Escherichia coli DSM 8579 assessed as growth inhibition at 10 ug per disc after 24 to 48 hrs (reference value: 0 millimeter); assay type: functional; conditions: read-out: DIZ
Staphylococcus aureus [10] = assay: Antimicrobial activity against Staphylococcus aureus DSM 25923 assessed as growth inhibition at 20 ug per disc after 24 to 48 hrs (reference value: 0 millimeter); assay type: functional; conditions: read-out: DIZ
Pseudomonas aeruginosa [11] = assay: Antimicrobial activity against Pseudomonas aeruginosa DSM 50071 assessed per disc after 24 hrs by resazurin dye-based microtiter-plate assay; assay type: functional
In short: (§1)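 Resazurin microtiter-plate broth dilution. Samples in DMSO were twofold serially diluted in Mueller-Hinton broth with isosensitized broth and resazurin indicator. Bacteria were added to about 5 × 10^5 cfu/mL. Ciprofloxacin served as positive control and DMSO as negative control. Plates were run in triplicate at 37 °C for 24 h. MIC is the lowest concentration […].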

Bacillus cereus [12] = assay: Antimicrobial activity against Bacillus cereus DSM 4384 assessed per disc after 24 hrs by resazurin dye-based microtiter-plate assay; assay type: functional; in short: as §1
Pseudomonas aeruginosa [13] = assay: Antimicrobial activity against Pseudomonas aeruginosa DSM 50071 assessed as growth inhibition at 40 ug per disc after 24 to 48 hrs (reference value: 0 millimeter); assay type: functional; conditions: read-out: DIZ
Bacillus cereus [14] = assay: Antimicrobial activity against Bacillus cereus DSM 4313 assessed as growth inhibition at 40 ug per disc after 24 to 48 hrs (reference value: 0 millimeter); assay type: functional; conditions: read-out: DIZ
Bacillus cereus [15] = assay: Antimicrobial activity against Bacillus cereus DSM 4313 assessed per disc after 24 hrs by resazurin dye-based microtiter-plate assay; assay type: functional; in short: as §1
Escherichia coli [16] = assay: Antimicrobial activity against Escherichia coli DSM 8579 assessed as growth inhibition at 20 ug per disc after 24 to 48 hrs (reference value: 0 millimeter); assay type: functional; conditions: read-out: DIZ
Staphylococcus aureus [17] = assay: Antimicrobial activity against Staphylococcus aureus DSM 25923 assessed per disc after 24 hrs by resazurin dye-based microtiter-plate assay; assay type: functional; in short: as §1
Bacillus cereus [18] = assay: Antimicrobial activity against Bacillus cereus DSM 4313 assessed as growth inhibition at 10 ug per disc after 24 to 48 hrs (reference value: 0 millimeter); assay type: functional; conditions: read-out: DIZ
Escherichia coli [19] = assay: Antimicrobial activity against Escherichia coli DSM 8579 assessed per disc after 24 hrs by resazurin dye-based microtiter-plate assay; assay type: functional; in short: as §1
A549 = assay: Cytotoxicity against human A549 cells at 10 to 100 uM by MTT assay; assay type: cell-based; conditions: a549, 100 µM
In short: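 A549 human lung adenocarcinoma cells were kept in DMEM with 10% FBS, 1% penicillin/streptomycin and 2 mM L-glutamine, at 37 °C under 5% CO2. Viability was measured by MTT assay after exposure to 10–100 μM.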

Bacillus cereus [20] = assay: Antimicrobial activity against Bacillus cereus DSM 4384 assessed as growth inhibition at 10 ug per disc after 24 to 48 hrs (reference value: 0 millimeter); assay type: functional; conditions: read-out: DIZ
Pseudomonas aeruginosa [21] = assay: Antimicrobial activity against Pseudomonas aeruginosa DSM 50071 assessed as growth inhibition at 10 ug per disc after 24 to 48 hrs (reference value: 0 millimeter); assay type: functional; conditions: read-out: DIZ
Bacillus cereus [22] = assay: Antimicrobial activity against Bacillus cereus DSM 4313 assessed as growth inhibition at 20 ug per disc after 24 to 48 hrs (reference value: 0 millimeter); assay type: functional; conditions: read-out: DIZ
Bacillus cereus [23] = assay: Antimicrobial activity against Bacillus cereus DSM 4384 assessed as growth inhibition at 40 ug per disc after 24 to 48 hrs (reference value: 0 millimeter); assay type: functional; conditions: read-out: DIZ

SMILES | inhibition (Plasma [1]) | zone of inhibition at 20 µg/disc (Bacillus cereus [2]) [mm] | inhibition (Plasma [3]) | zone of inhibition at 40 µg/disc (Staphylococcus aureus [4]) [mm] | Activity [5] | zone of inhibition at 20 µg/disc (Pseudomonas aeruginosa [6]) [mm] | zone of inhibition at 10 µg/disc (Staphylococcus aureus [7]) [mm] | zone of inhibition at 40 µg/disc (Escherichia coli [8]) [mm] | zone of inhibition at 10 µg/disc (Escherichia coli [9]) [mm] | zone of inhibition at 20 µg/disc (Staphylococcus aureus [10]) [mm] | MIC (Pseudomonas aeruginosa [11]) [µg] | MIC (Bacillus cereus [12]) [µg] | zone of inhibition at 40 µg/disc (Pseudomonas aeruginosa [13]) [mm] | zone of inhibition at 40 µg/disc (Bacillus cereus [14]) [mm] | MIC (Bacillus cereus [15]) [µg] | zone of inhibition at 20 µg/disc (Escherichia coli [16]) [mm] | MIC (Staphylococcus aureus [17]) [µg] | zone of inhibition at 10 µg/disc (Bacillus cereus [18]) [mm] | Activity (A549) | zone of inhibition at 40 µg/disc (Bacillus cereus [23]) [mm] | also measured
O=C1Cc2ccc(O)c(c2)-c2cc(ccc2O)C[C@@H](O)[C@@H](O)[C@@H](O)[C@H]1O (mixture of isomers) | 33.3% | 9.67 | 14.4% | 10.7 | Non-Toxic | 8.67 | 6.33 | 10.3 | 4.67 | 10 | 10 | 5 | 10 | 10.7 | 5 | 10 | 30 | 5.67 | Non-Toxic | 11.3 | MIC (Escherichia coli [19]): 10 µg; zone of inhibition at 10 µg/disc (Bacillus cereus [20]): 5.67 mm; zone of inhibition at 10 µg/disc (Pseudomonas aeruginosa [21]): 5 mm; zone of inhibition at 20 µg/disc (Bacillus cereus [22]): 9.67 mm
O=C1CCc2ccc(O[C@@H]3O[C@H](CO)[C@@H](O)[C@H](O)[C@H]3O)c(c2)-c2cc(ccc2O)C[C@@H](O)[C@H](O)[C@H]1O (mixture of isomers) | 14.7% | 0 | 23.3% | 11.3 | Non-Toxic | 0 | 0 | 0 | 0 | 0 | 30 | 50 | 9 | 5 | 30 | 0 | 30 | 0 | Non-Toxic | 0 | MIC (Escherichia coli [19]): 50 µg; zone of inhibition at 10 µg/disc (Bacillus cereus [20]): 0 mm; zone of inhibition at 10 µg/disc (Pseudomonas aeruginosa [21]): 0 mm; zone of inhibition at 20 µg/disc (Bacillus cereus [22]): 0 mm
O=C1CCc2ccc(O)c(c2)-c2cc(ccc2O)C[C@@H](O)[C@H](O)[C@H]1O (mixture of isomers) | 32.2% | 5 | 24.4% | 5.67 | Non-Toxic | 4.67 | 0 | 11.7 | 9.33 | 0 | 10 | 4 | 10.7 | 10.7 | 4 | 9.67 | 30 | 5 | Non-Toxic | 10.7 | MIC (Escherichia coli [19]): 10 µg; zone of inhibition at 10 µg/disc (Bacillus cereus [20]): 5 mm; zone of inhibition at 10 µg/disc (Pseudomonas aeruginosa [21]): 4.67 mm; zone of inhibition at 20 µg/disc (Bacillus cereus [22]): 5 mm
O=C1/C=C/CCc2ccc(O[C@@H]3O[C@H](CO)[C@@H](O)[C@H](O)[C@H]3O)c(c2)-c2cc(ccc2O[C@H]2OC[C@H](O)[C@H](O)[C@H]2O)CC1 (mixture of isomers) | 12.6% |  | 18.1% | 10 | Non-Toxic |  |  | 10 |  |  |  |  | 4.67 | 5 |  |  |  |  | Non-Toxic | 0 | 
C[C@@H]1O[C@@H](Oc2c(-c3ccc(O)cc3)oc3cc(O)cc(O)c3c2=O)[C@H](O)[C@H](O)[C@H]1O [AFZELIN] | 5.7% |  | 20.1% | 10.3 | Non-Toxic |  |  | 10 |  |  |  |  | 4 | 0 |  |  |  |  | Non-Toxic | 5 | 
O=C(O)CC(O)(CC(=O)O)C(=O)O [CITRIC ACID] | inactive |  | inactive | 10.7 | Non-Toxic |  |  | 10.7 |  |  |  |  | 9.33 | 10 |  |  |  |  | Non-Toxic | 0 | 
